What was measured:
Glucocorticoid receptor [1] = target: T1, Glucocorticoid receptor (Homo sapiens, UniProt P04150); assay: Glucocorticoid induced transactivation of human tyrosine amino transferase in HepG2 cells; assay type: functional, cell-based
T1 sequence (P04150 whole entry): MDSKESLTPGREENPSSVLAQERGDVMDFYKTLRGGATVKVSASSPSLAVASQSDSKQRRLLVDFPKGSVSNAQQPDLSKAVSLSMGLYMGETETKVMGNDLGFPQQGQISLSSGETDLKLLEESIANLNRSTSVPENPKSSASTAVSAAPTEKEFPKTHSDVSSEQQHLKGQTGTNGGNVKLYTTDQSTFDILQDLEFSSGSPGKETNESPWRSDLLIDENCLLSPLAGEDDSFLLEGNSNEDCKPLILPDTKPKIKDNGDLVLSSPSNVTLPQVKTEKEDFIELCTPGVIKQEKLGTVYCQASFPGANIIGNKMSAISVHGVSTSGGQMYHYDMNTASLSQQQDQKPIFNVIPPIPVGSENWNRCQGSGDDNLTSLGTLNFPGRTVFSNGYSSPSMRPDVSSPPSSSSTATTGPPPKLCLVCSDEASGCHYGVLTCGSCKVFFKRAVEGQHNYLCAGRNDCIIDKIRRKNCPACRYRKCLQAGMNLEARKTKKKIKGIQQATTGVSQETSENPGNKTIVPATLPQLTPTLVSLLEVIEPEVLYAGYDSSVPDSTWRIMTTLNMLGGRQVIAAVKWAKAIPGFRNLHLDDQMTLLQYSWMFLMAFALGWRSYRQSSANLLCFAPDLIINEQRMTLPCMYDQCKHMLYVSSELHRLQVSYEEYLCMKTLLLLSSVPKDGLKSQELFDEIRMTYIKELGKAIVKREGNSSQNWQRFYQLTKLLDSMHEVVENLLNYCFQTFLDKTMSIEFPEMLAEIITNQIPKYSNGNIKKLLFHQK

Glucocorticoid receptor [2] = target: T1, Glucocorticoid receptor; assay: Ability to induce human IL-6 assay in A549 lung carcinoma cell line.; assay type: functional, cell-based
Glucocorticoid receptor [3] = target: T1, Glucocorticoid receptor; assay: Ability to induce human glutamine synthetase in skeletal muscle cells; assay type: cell-based
Mus musculus = assay: Ability to induce mouse macrophage IL-6 assay in peritoneal exudate cells harvested by […] from C57BI/6 mice.; assay type: functional, cell-based
Method in brief: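 Thioglycolate-elicited peritoneal exudate cells from C57Bl/6 mice, harvested day 3 in PBS/heparin, washed and resuspended at 5.6×10^5 cells/mL in RPMI 1640 with 10% heat-inactivated FCS. Compound (typically 3 μM final) preincubated 1 h at 37 °C, 5% CO2, then LPS or TNF added, 24 h. Supernatant IL-6 read; duplicate wells, three experiments.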

Glucocorticoid receptor [4] = target: T1, Glucocorticoid receptor; assay: Compound was tested for inhibitory activity towards human glucocorticoid receptor
[5] = target: Mineralocorticoid receptor (Rattus norvegicus) (UniProt P22199); assay: Binding affinity for rat mineralocorticoid receptor
Estrogen receptor = target: T2, Estrogen receptor (Homo sapiens, UniProt P03372); assay: Binding affinity for human Estrogen receptor alpha
T2 sequence (P03372 whole entry): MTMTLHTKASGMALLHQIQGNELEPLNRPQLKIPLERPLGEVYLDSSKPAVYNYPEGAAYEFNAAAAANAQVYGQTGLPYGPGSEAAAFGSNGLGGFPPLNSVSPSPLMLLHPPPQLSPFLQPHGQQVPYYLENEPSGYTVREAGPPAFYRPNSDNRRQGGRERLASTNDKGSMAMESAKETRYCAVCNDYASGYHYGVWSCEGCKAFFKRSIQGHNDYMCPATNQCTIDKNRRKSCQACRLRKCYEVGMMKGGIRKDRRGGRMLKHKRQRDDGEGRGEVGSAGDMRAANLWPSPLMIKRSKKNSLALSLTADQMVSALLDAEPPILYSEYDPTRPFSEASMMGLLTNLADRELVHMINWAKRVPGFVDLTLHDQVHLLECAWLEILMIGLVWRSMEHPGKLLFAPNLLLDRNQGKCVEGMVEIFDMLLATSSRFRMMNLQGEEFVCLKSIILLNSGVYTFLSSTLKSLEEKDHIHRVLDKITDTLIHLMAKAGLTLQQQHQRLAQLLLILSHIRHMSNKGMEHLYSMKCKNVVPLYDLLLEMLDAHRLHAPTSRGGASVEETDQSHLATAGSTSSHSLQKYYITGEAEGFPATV

Progesterone receptor = target: T3, Progesterone receptor (Homo sapiens, UniProt P06401); assay: Binding affinity towards human progesterone receptor
T3 sequence (P06401 whole entry): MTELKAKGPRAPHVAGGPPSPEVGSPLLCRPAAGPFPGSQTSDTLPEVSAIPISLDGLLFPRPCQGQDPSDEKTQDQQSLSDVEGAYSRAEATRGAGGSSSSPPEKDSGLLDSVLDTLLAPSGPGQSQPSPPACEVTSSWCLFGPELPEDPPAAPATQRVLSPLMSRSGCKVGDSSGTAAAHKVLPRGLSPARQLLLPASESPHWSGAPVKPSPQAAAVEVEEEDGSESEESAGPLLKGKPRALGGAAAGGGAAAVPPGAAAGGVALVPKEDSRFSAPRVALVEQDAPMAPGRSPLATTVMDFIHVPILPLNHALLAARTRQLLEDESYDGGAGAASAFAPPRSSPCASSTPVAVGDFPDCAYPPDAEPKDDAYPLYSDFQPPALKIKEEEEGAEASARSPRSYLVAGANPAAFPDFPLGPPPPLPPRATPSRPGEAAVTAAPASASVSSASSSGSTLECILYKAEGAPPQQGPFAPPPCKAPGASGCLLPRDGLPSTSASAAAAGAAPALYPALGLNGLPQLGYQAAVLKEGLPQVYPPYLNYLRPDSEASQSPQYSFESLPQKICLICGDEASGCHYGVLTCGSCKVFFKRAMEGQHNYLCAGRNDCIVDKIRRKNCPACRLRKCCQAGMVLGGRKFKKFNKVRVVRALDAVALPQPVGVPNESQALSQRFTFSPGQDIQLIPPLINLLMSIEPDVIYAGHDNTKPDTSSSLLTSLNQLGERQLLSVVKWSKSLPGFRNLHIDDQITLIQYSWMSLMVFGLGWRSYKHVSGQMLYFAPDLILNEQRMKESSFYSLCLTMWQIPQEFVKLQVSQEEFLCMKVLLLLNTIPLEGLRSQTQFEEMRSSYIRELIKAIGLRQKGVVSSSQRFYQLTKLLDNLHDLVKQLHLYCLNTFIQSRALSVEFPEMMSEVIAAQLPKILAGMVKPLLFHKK
Method in brief: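 Receptor homogenates from frozen cell pellets in ice-cold KPO4 buffer (10 mM KPO4, 20 mM molybdate, 1 mM EDTA, 5 mM DTT, protease inhibitors), spun 35 000g 1 h at 4 °C. MR: recombinant baculovirus-expressed rat receptor, 2 nM [3H]aldosterone; PR: T-47D cell protein, 5 nM [3H]progesterone.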

Androgen receptor = target: T4, Androgen receptor (Homo sapiens, UniProt P10275); assay: Binding affinity for human androgen receptor
T4 sequence (P10275 whole entry): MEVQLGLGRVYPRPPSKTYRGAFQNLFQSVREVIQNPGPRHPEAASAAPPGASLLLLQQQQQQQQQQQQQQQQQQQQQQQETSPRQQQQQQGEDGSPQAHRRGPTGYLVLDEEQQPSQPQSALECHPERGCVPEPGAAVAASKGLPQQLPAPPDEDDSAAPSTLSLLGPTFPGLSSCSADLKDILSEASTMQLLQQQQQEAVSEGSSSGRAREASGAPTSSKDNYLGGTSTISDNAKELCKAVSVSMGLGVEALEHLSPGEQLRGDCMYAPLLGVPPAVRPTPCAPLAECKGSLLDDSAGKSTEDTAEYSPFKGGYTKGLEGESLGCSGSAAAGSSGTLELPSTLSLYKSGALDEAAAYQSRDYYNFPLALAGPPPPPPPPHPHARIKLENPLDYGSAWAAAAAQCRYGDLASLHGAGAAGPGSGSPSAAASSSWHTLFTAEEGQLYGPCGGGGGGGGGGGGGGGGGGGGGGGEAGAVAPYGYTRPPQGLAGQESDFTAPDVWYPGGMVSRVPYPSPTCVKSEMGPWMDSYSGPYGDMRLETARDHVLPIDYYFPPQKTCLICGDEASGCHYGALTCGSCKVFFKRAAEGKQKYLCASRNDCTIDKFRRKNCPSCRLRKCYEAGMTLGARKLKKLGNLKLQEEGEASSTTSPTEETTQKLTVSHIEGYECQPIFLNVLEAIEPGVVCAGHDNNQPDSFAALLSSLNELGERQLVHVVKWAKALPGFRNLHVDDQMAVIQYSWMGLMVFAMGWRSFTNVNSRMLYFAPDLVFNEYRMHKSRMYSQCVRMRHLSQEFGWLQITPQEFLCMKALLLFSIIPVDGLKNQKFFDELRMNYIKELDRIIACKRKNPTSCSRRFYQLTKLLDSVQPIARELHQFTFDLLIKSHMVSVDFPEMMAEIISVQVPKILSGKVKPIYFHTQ

Glucocorticoid receptor [6] = target: T1, Glucocorticoid receptor; assay: Binding affinity for human glucocorticoid receptor

Sequence of Mineralocorticoid receptor (Rattus norvegicus) (P22199 whole entry, looked up): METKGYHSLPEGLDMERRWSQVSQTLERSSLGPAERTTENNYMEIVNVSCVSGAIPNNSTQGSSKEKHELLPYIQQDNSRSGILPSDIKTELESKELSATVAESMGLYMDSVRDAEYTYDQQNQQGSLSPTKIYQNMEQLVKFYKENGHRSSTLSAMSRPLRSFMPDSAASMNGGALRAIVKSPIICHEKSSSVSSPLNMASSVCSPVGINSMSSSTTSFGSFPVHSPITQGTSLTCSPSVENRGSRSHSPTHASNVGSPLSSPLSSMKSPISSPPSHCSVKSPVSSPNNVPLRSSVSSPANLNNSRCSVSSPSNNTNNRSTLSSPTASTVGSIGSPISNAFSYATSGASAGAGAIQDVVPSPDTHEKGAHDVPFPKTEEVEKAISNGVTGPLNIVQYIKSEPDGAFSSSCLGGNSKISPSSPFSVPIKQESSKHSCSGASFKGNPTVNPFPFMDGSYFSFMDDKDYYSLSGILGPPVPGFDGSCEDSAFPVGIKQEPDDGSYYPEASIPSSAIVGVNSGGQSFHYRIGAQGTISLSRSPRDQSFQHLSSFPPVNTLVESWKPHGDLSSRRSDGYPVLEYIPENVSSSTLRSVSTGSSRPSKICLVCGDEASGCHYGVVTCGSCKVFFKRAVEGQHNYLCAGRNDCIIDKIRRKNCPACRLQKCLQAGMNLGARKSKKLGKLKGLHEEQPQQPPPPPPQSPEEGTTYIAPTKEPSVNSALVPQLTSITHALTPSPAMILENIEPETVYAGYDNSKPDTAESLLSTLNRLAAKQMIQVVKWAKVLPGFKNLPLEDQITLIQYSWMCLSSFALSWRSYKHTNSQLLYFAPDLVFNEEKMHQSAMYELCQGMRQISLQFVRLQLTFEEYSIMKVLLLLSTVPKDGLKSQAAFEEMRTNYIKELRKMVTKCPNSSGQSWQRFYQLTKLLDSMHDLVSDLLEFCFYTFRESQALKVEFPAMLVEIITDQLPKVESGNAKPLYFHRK

Compound | EC50 (Glucocorticoid receptor [2]) [nM] | EC50 (Mus musculus) [nM] | IC50 (Glucocorticoid receptor [4]) [nM] | IC50 [5] [µM] | IC50 (Estrogen receptor) [nM] | IC50 (Progesterone receptor) [nM] | IC50 (Androgen receptor) [µM] | IC50 (Glucocorticoid receptor [6]) [nM] | EC50 (Glucocorticoid receptor [1]) [nM] | EC50 (Glucocorticoid receptor [3]) [nM]
C=CC[C@H](O)[C@H]1CCCC2=Cc3c(cnn3-c3ccc(F)cc3)C[C@@]21C | 9.3 | 36.2 | 3.9 | – | – | – | – | – | 661 | 66
C[C@]12Cc3cnn(-c4ccc(F)cc4)c3C=C1CCC[C@@H]2[C@](C)(O)c1ccsc1 | 1 | 5.2 | 0.8 | – | – | – | – | – | 35.6 | 14.2
CC(C)(O)[C@H]1CCCC2=Cc3c(cnn3-c3ccc(F)cc3)C[C@@]21C | 3 | 15.1 | 1.9 | – | – | – | – | – | 83.5 | 182
C[C@]12Cc3cnn(-c4ccc(F)cc4)c3C=C1CCC[C@@H]2[C@@H](O)CCC1CC1 | 8.6 | 26.3 | 1.5 | – | – | – | – | – | 332 | 66
CC(C)(C)[C@H](O)[C@H]1CCCC2=Cc3c(cnn3-c3ccc(F)cc3)C[C@@]21C | – | – | 77.3 | – | – | – | – | – | – | –
COc1cc([C@H](O)[C@H]2CCCC3=Cc4c(cnn4-c4ccc(F)cc4)C[C@@]32C)cc(F)c1F | 14.4 | 15.2 | 1.9 | > 5 | > 1000 | > 1000 | > 5 | 1.9 | 521 | –
CC(C)(C)c1ccc(C[C@H](O)[C@H]2CCCC3=Cc4c(cnn4-c4ccc(F)cc4)C[C@@]32C)cc1 | 24.2 | 86.5 | 16.6 | – | – | – | – | – | – | –
C[C@]12Cc3cnn(-c4ccc(F)cc4)c3C=C1CCC[C@@H]2[C@@H](O)Cc1ccc(F)cc1 | 3.2 | 3.7 | 2.8 | – | – | – | – | – | 1000 | 53.7
Cc1cc([C@H](O)[C@H]2CCCC3=Cc4c(cnn4-c4ccc(F)cc4)C[C@@]32C)ccc1F | 10.2 | 54.3 | 6.7 | – | – | – | – | – | – | –
C[C@]12C=CC(=O)C=C1CCC1[C@@H]2[C@@H](O)C[C@@]2(C)[C@H]1CC[C@]2(O)C(=O)CO (single isomer, unassigned) [PREDNISOLONE] | – | 5.7 | – | – | – | – | – | – | – | –

Now from value to molecule, other results behind:

EC50 (Glucocorticoid receptor [2]) [nM] | EC50 (Mus musculus) [nM] | IC50 (Glucocorticoid receptor [4]) [nM] | IC50 [5] [µM] | IC50 (Estrogen receptor) [nM] | IC50 (Progesterone receptor) [nM] | IC50 (Androgen receptor) [µM] | IC50 (Glucocorticoid receptor [6]) [nM] | Compound | EC50 (Glucocorticoid receptor [1]) [nM] | EC50 (Glucocorticoid receptor [3]) [nM]
54.2 | 179 | 24.9 | – | – | – | – | – | C[C@]12Cc3cnn(-c4ccc(F)cc4)c3C=C1CCC[C@@H]2[C@@H](O)c1cccc(O)c1 | – | –
2.7 | 57.4 | 7.2 | – | – | – | – | – | C[C@]12Cc3cnn(-c4ccc(F)cc4)c3C=C1CCC[C@@H]2[C@@H](O)c1ccccc1F | – | –
13.9 | 24.7 | 4.2 | – | – | – | – | – | C[C@]12Cc3cnn(-c4ccc(F)cc4)c3C=C1CCC[C@@H]2[C@@H](O)Cc1ccccc1 | – | –
– | – | – | > 5 | > 1000 | > 1000 | > 5 | – | C[C@]12Cc3cnn(-c4ccc(F)cc4)c3C=C1CCC[C@@H]2[C@H](O)c1ccc(F)cc1 | – | –
31.3 | 20.5 | 7.9 | – | – | – | – | – | COc1cc([C@H](O)[C@H]2CCCC3=Cc4c(cnn4-c4ccc(F)cc4)C[C@@]32C)ccc1F | – | –
11.4 | 41.5 | 3.4 | – | – | – | – | – | Cc1ccc(C[C@H](O)[C@H]2CCCC3=Cc4c(cnn4-c4ccc(F)cc4)C[C@@]32C)cc1 | – | –
14.3 | – | 8.8 | – | – | – | – | – | C[C@H](O)[C@H]1CCCC2=Cc3c(cnn3-c3ccc(F)cc3)C[C@@]21C | – | –
– | 66.6 | 6.3 | – | – | – | – | – | COc1ccc(C[C@H](O)[C@H]2CCCC3=Cc4c(cnn4-c4ccc(F)cc4)C[C@@]32C)cc1 | – | –
– | – | – | > 5 | > 5000 | > 1000 | > 5 | – | C[C@]12Cc3cnn(-c4ccc(F)cc4)c3C=C1CCC[C@@H]2[C@@H](O)c1ccc(F)cc1 | – | –
1.9 | 60.1 | 9 | – | – | – | – | – | C[C@]12Cc3cnn(-c4ccc(F)cc4)c3C=C1CCC[C@@H]2[C@@H](O)c1ccc(Cl)cc1 | – | –
19.5 | 77.2 | 9.5 | – | – | – | – | – | C[C@]12Cc3cnn(-c4ccc(F)cc4)c3C=C1CCC[C@@H]2[C@@H](O)c1ccc(O)cc1 | – | –
2.9 | 111 | 8.4 | > 5 | > 1000 | 660 | > 5 | 8.4 | C[C@]12Cc3cnn(-c4ccc(F)cc4)c3C=C1CCC[C@@H]2[C@@H](O)c1ccccc1 | – | –

Reference: ChEMBL document CHEMBL1137074, “Novel N-arylpyrazolo[3,2-c]-based ligands for the glucocorticoid receptor: receptor binding and in vivo activity” (J Med Chem, 2004)
